Experiment [1] deals with GABA-A receptor; anion channel. Description: Binding affinity, determined by its ability to displace the [3H]GABA from Gamma-aminobutyric acid A (GABA-A) receptor site of rat brain membranes. Set-up: species or system Membrane.
The target of experiment [2] is GABA-A receptor; anion channel. Kind of experiment: Inhibition of [3H]GABA binding to Gamma-aminobutyric acid A (GABA-A) receptor of rat brain membranes. The class given is cell membranes, Membrane. The essentials: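 Triton-treated whole-brain membranes from male Wistar rats (180–220 g), labelled with [3H]GABA at 2.9 nM. Compounds were first screened at 100 μM. Those inhibiting binding by more than 50% were run as dose-inhibition curves of four to eight concentrations in triplicate incubations, and IC50 was derived by log-probit analysis.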

The nature of experiment [3]: Inhibitory activity against sodium-dependent synaptosome uptake was determined. The format is functional, tissue-based, Brain.
Experiment [4] addresses 4-aminobutyrate aminotransferase, mitochondrial (Homo sapiens, UniProt P80404). Description: Compound was tested for inhibition of Gamma-amino-N-butyrate transaminase.

4-aminobutyrate aminotransferase, mitochondrial, sequence (P80404 whole entry): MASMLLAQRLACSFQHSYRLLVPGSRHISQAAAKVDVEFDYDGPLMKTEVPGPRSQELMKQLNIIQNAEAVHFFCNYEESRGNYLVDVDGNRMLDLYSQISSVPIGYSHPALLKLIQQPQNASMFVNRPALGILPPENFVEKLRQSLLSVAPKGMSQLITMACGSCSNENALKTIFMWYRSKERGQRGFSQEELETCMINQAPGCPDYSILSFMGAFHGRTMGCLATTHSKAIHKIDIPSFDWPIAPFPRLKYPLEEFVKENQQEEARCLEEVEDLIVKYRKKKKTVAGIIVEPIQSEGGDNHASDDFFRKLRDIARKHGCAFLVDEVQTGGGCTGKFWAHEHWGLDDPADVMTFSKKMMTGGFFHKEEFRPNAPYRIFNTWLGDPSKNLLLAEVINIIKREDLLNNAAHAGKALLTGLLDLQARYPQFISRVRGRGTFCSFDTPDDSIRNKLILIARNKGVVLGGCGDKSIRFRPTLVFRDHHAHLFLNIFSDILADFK

As a reminder, the Ki is the dissociation constant of the complex between target and ligand, obtained from inhibition or displacement. The low end stands for a stronger hold on the target, the high end for a looser hold on the target. On to `Cc1cc(-c2ccccc2)n[n+](CCCC(N)=O)c1N`, for which the Ki in experiment [1] was 91 µM.
Compound `Nc1ccc(-c2ccsc2)n[n+]1CCCC(=O)O` registered a Ki in experiment [1] of 2.37 µM.
The compound `Nc1ccc(C2CCCCC2)n[n+]1CCCC(=O)O` returned an inhibitory constant (Ki) in experiment [1] of 3.74 µM.
As a reminder, the IC50 is the concentration needed to halve the response being measured. `Nc1nc(CCC(=O)O)cs1` showed an IC50 in experiment [2] of 68 µM.
Take `Cc1cc(-c2ccccc2)nn(CCCC(=O)O)c1=O`: the Ki in experiment [1] was more than 100 µM.
`O=C(O)CCc1c[nH]cn1` came in with an IC50 in experiment [2] of 290 µM.
Compound `Nc1ccc(-c2ccccc2Cl)n[n+]1CCCC(=O)O` came in with an inhibition constant Ki in experiment [1] of 1.37 µM.
Same read-out and setting: the figure for `Nc1ccc(-c2ccc(Cl)cc2)n[n+]1CCCC(=O)O` is 0.28 µM; for `Cc1cc(-c2ccc(O)cc2)n[n+](CCCC(=O)O)c1N` it is 0.43 µM.
On to `NC(=O)NCCCC(=O)O`, for which the Ki in experiment [1] was 100 µM.
As for `CC(C)(C)C(=O)ONCCCC(=O)O`, in experiment [1], the Ki turned out to be 100 µM.
On to `Cc1cc(-c2ccccc2)n[n+](CCC(=O)O)c1N`, for which the inhibition constant Ki in experiment [1] turned out to be 7 µM.
With `O=C(O)Cc1c[nH]cn1` [IMIDAZOLE ACETIC ACID], the concentration for half-maximal inhibition (IC50) in experiment [2] turned out to be 0.9 µM.
For `Cc1cc(-c2ccccc2)n[n+](CCCCCC(=O)O)c1N`, the Ki in experiment [1] is 12.7 µM.
In turn, `Cc1ccn[n+](CCCC(=O)O)c1N` showed a Ki in experiment [1] of 31.9 µM.
In experiment [2], `N=C(N)NCC(=O)O` [GUANIDINO ACETATE] returned a concentration for half-maximal inhibition (IC50) of 2.1 µM.
Consider `Nc1ccc(-c2ccc([N+](=O)[O-])cc2)n[n+]1CCCC(=O)O`, for which the inhibitory constant (Ki) in experiment [1] came out at 1.37 µM.
In experiment [1], `Nc1cc(-c2ccccc2)cn[n+]1CCCC(=O)O` returned an inhibition constant Ki of 100 µM.
`O=C(O)CCCC1CCNC1` (configuration not stated) displayed an inhibition constant (Ki) in experiment [1] of more than 100 µM.
`N=C(N)SCCC(=O)O` showed an IC50 in experiment [2] of 29 µM.
In experiment [2], `N/C(S)=N\CC(=O)O` came in with a half-inhibitory concentration (IC50) of 18 µM.
With `Nc1ccc(-c2ccc(Cl)cc2Cl)n[n+]1CCCC(=O)O`, the Ki in experiment [1] worked out at 0.56 µM.
Still for that read-out and setting: the figure for `CCCN(CCC)CCCC(=O)O` is more than 100 µM.
In turn, `Cc1cc(-c2ccccc2)n[n+](CCCCC(=O)O)c1N` yielded a Ki in experiment [1] of 10 µM.
The compound `CC(C)Cc1ccc(N)[n+](CCCC(=O)O)n1` gave a Ki in experiment [1] of 22.3 µM.
On the same count and under the same terms, the figure for `Cc1n[n+](CCCC(=O)O)c(N)cc1-c1ccccc1` is 10.6 µM; for `Cc1cc(-c2ccccc2)n[n+](CCCC(=O)O)c1N` [FAMIRAPRINIUM CHLORIDE] it is 2.3 µM; for `Cc1cc(-c2cccc(Cl)c2)n[n+](CCCC(=O)O)c1N` it is 0.45 µM.
On to `NC1C=CC(c2ccccc2)=NN1CCCC(=O)O` (configuration not stated), for which the Ki in experiment [1] was found to be 1.22 µM.
Compound `N#CCCC[n+]1nc(-c2ccccc2)ccc1N` had a Ki in experiment [1] of 91 µM.
As to `N=C(N)NCCC(=O)O` [OMPENACLID], the concentration for half-maximal inhibition (IC50) in experiment [2] worked out at 1.8 µM.
The compound `[N-]=[N+]=Nc1ccc(/C(N)=N/CCCC(=O)O)cc1` had an inhibition constant (Ki) in experiment [3] of 8 µM.
As for `Cc1cc(-c2ccc([N+](=O)[O-])cc2)n[n+](CCCC(=O)O)c1N`, affinity in experiment [1] was put at a Ki of 22.8 µM.
The compound `Cc1cc(N)[n+](CCCC(=O)O)nc1-c1ccccc1` registered an inhibition constant (Ki) in experiment [1] of 10.4 µM.
Same read-out and setting: the figure for `Cc1cc(-c2ccccc2Cl)n[n+](CCCC(=O)O)c1N` is 2.14 µM; for `Oc1onc2c1CCNCC2` it is 50 µM; for `CCOC(=O)CCC[n+]1nc(-c2ccccc2)cc(C)c1N` it is more than 100 µM.
In turn, `Cc1cc(-c2ccccc2)n[n+](CCC(C)C(=O)O)c1N` (configuration not stated) registered a Ki in experiment [1] of 7 µM.
In turn, `N#CCCC[n+]1nc(-c2ccccc2)cc(-c2ccccc2)c1N` showed a Ki in experiment [1] of 91 µM.
The compound `Nc1ccc(Cl)n[n+]1CCCC(=O)O` gave an inhibition constant (Ki) in experiment [1] of 91.2 µM.
`NC1C(c2ccccc2)=CC(c2ccccc2)=NN1CCCC(=O)O` (configuration not stated) showed an inhibitory constant (Ki) in experiment [1] of 100 µM.
The same measure, in the same setting: the figure for `C[N+]1(C)CCc2cc3c(cc2[C@H]1[C@@H]1OC(=O)c2c1ccc1c2OCO1)OCO3` is 38 µM; for `Cc1cc(-c2ccccc2)n[n+](CC(=O)O)c1N` it is 62 µM; for `Nc1ccc(-c2ccc(F)cc2)n[n+]1CCCC(=O)O` it is 1.27 µM.
`Cc1cc(-c2cccc3ccccc23)n[n+](CCCC(=O)O)c1N` had a Ki in experiment [1] of 2.64 µM.
Take `Cc1cc(-c2ccccc2)n[n+](CCCC#N)c1N`: the Ki in experiment [1] was 20 µM.
On to `COc1ccc(-c2cc(C)c(N)[n+](CCCC(=O)O)n2)cc1`, for which, in experiment [1], the affinity corresponds to a Ki of 0.31 µM.
Compound `Nc1ccc(-c2cccs2)n[n+]1CCCC(=O)O` displayed a Ki in experiment [1] of 0.58 µM.
In experiment [4], `O=C(O)CNC(=S)Nc1ccccc1` displayed a Ki of 91 µM.
Compound `Cc1ccc(-c2cc(C)c(N)[n+](CCCC(=O)O)n2)cc1` gave an inhibition constant Ki in experiment [1] of 0.55 µM.
In the case of `CC12CC(=O)C3C(CCC4CC(O)CCC43C)C1CC(=N)N2` (configuration not stated), in experiment [1], the inhibition constant (Ki) amounted to 0.047 µM.
As for `Cc1cc(-c2ccccc2)n[n+](C(C)CCC(=O)O)c1N` (configuration not stated), in experiment [1], the Ki was 9 µM.
